Compound activity deposited in PubChem by Johns Hopkins Ion Channel Center.
An excerpt weighted towards active compounds, which were near 2.3% of everything screened.
TRPC4 PAM: allosteric potentiators of mouse TRPC4 channel; Q9QUQ5; HEK293 TRPC4beta/mu-opioid, DAMGO EC20, Fluo-4 Ca2+ flux; hits give high values; B-score at 10 µM; 310,000 compounds, 0.42% hits; AID 2227;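 active = B-score of calcium response area above 5 SD of library B-scores, with initial fluorescence ratio within 5 SD of library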
TRPC6 activator: activators of mouse TRPC6 channel; Q61143; HEK293-TRPC6 membrane potential dye fluorescence; hits give high values; B-score at 10 µM; 310,000 compounds, 0.13% hits; AID 2550;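 active = B-score of the integrated fluorescence ratio above library mean plus 3 SD, and starting fluorescence ratio within library mean plus 5 SD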;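 also: higher score means more depolarization so channel activation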
Target sequence (Q61143 whole entry, looked up): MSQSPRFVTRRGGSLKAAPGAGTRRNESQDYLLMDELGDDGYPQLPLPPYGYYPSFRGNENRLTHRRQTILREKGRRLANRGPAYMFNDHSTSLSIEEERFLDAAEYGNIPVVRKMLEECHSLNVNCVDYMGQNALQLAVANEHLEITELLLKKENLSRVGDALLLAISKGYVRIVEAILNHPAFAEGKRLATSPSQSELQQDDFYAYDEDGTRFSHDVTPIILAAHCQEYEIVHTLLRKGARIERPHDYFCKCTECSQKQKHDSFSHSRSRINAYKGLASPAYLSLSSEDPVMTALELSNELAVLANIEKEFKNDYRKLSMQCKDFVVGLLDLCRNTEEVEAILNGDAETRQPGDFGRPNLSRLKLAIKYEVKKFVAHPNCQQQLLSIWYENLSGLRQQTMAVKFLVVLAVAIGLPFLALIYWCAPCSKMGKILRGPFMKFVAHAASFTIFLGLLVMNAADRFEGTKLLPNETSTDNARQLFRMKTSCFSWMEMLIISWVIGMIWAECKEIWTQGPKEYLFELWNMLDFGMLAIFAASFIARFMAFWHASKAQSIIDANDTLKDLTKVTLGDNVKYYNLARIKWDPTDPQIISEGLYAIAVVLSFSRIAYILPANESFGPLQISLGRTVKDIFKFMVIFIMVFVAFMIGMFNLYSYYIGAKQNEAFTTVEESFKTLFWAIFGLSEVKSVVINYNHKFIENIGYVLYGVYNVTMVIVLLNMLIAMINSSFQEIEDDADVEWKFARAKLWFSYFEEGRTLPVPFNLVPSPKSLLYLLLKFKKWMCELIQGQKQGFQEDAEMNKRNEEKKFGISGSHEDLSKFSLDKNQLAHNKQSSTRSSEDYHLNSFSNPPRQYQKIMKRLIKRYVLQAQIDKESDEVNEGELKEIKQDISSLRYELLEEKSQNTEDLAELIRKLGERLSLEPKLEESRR
TRPC4 agonist: TRPC4 (mouse) channel activation; 310,000 compounds, 0.49% hits; B-score at 10 µM; HEK293 TRPC4beta/mu-opioid, Fluo4 calcium fluorescence; hits give high values;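 active = B-score above 5 SD of library B-scores, and initial fluorescence ratio not above library mean plus 5 SD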;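 also: positive B-score marks a calcium rise read as TRPC4 activation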
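System: HEK293 cells stably co-expressing mouse TRPC4beta and mu-opioid receptor; Schedule: Fluo4 dye loading 45 min at room temperature, 110 s recording; Detection: Fluo4 fluorescence, kinetic; Evaluation: B-scored integrated calcium fluorescence ratio; Controls: buffer (low) and maximal DAMGO (high).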
TRPC4 block: blocks the mouse TRPC4 cation channel; Q9QUQ5; HEK293 TRPC4beta/mu-opioid, DAMGO-evoked Fluo4 calcium flux; hits give low values; AID 2247; B-score at 10 µM; 300,000 compounds, 0.39% hits;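 active = B-score over 3 SD under the library average, no early fluorescence shift, positive overall ratio signal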
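material = TRPC4beta/mu-opioid receptor HEK293 cell line | probe or stimulus = sequential submaximal and maximal DAMGO stimulation | compound dosing = one concentration per compound | measured by = Fluo4 Ca2+ flux fluorescence | evaluation = integrated fluorescence ratio relative to baseline, converted to per-well B score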
TRPC6 inh: blocks the mouse TRPC6 cation channel | Q61143 | HEK293-TRPC6, membrane potential dye, ACh-evoked depolarization; hits give low values | B-score at 10 µM | 310,000 compounds, 1.1% hits;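 active = B-score under library mean minus 3 SD, initial fluorescence not abnormally high, positive integrated signal ratio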;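 also: B-score derived from integrated fluorescence ratio over the kinetic read; more negative B-score means stronger inhibition of depolarization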
TRPC4 sel inh 2: second selectivity test of TRPC6 inhibitors: effect on mouse TRPC4; inhibition, % at 10 µM; shares compounds with TRPC6 inh; 920 compounds, 42% hits; HEK293 TRPC4/MOR, membrane potential dye fluorescence; channel activated by saturating DAMGO dose;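 active = compounds whose fluorescence signal differed from control wells by over 3 SD, either direction, in both duplicate plates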
TRPC4 spec: mouse TRPC4 off-target activity of TRPC6 inhibitors; shares compounds with TRPC6 inh; HEK293 TRPC4/mu-opioid, membrane potential fluorescence; activity change, negative = inhibition, % at 10 µM; 920 compounds, 61% hits; AID 2777;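 active = rise or fall in signal beyond 3 SD of buffer-only wells in both replicate plates, either sign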;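 also: integrated kinetic ratio of fluorescence range over baseline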
HEK293 MPD ctr 2-1: parental HEK293 nonspecific activity of TRPC6 inhibitors, second screen; shares compounds with TRPC6 inh; parental HEK293 membrane potential dye fluorescence; maximal acetylcholine challenge after compound addition; 920 compounds, 31% hits; signal change vs control, % at 10 µM;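 active = membrane potential signal moving either way by over 3 SD of the maximum-effect control, in both duplicate plates, meaning non-specific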
HEK293 MPD ctr-1: parental HEK293 nonspecific activity of TRPC6 inhibitors. shares compounds with TRPC6 inh. parental HEK293 membrane potential dye fluorescence. membrane potential signal change, % at 10 µM. 920 compounds, 60% hits. AID 2780;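 active = membrane potential signal shifting up or down by more than 3 SD of buffer-only wells, on both duplicate plates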
HEK293 MPD ctr-2: counter-screen for TRPC6 modulators: effect in parental HEK293 cells; shares compounds with TRPC6 inh; membrane potential dye fluorescence; membrane potential signal change, % at 10 µM; 2,400 compounds, 51% hits; AID 488924;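 active = membrane potential signal moves up or down beyond 5 SD from buffer-only wells, on both duplicate plates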
HEK293 MPD ctr 2-2: second check of TRPC6 modulator effects in parental HEK293 cells | shares compounds with TRPC6 inh | membrane potential dye fluorescence; after compound, maximal acetylcholine stimulation | inhibition, % at 10 µM | 2,400 compounds, 14% hits | AID 488926;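 active = membrane potential signal drops by more than 5 SD from the mean control signal, in both duplicate plates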
TRPC4 ctr mod: mouse TRPC4 off-target activity of TRPC6 modulators | 2,400 compounds, 69% hits | percent change from control (negative = decrease, positive = increase), % at 10 µM | shares compounds with TRPC6 inh | HEK293 TRPC4/mu-opioid, membrane potential fluorescence;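 active = membrane potential signal moved up or down beyond 5 SD of buffer control wells, in both duplicate plates, actives on both sides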
TRPC4/MOR inh 2: second check of whether TRPC6 modulators also affect mouse TRPC4 | shares compounds with TRPC6 inh | HEK293 TRPC4/mu-opioid, membrane potential dye fluorescence; stimulated with maximal-effect DAMGO | inhibition, % at 10 µM | 2,400 compounds, 55% hits | AID 488928;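 active = drop in membrane potential signal beyond 5 SD of the control wells in both duplicate plates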;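 also: TRPC4 counter screen for TRPC6 hits run under conditions tuned for TRPC6 not TRPC4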
TRPC6 block conf: confirmation of mouse TRPC6 inhibitors; shares compounds with TRPC6 inh; HEK293-TRPC6, membrane potential dye, ACh-evoked depolarization; inhibition, % at 10 µM; 3,300 compounds, 43% hits; AID 488960;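 active = fluorescence ratio falls more than 5 SD below the full-stimulation control mean, in both duplicate runs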;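 also: integrated fluorescence ratio of peak minus minimum over baseline after agonist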
TRPC6 act confirm: confirmation of mouse TRPC6 activators; shares compounds with TRPC6 inh; HEK293-TRPC6 membrane potential dye fluorescence, FDSS; activation, % at 10 µM; 2,800 compounds, 11% hits;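 active = ratio signal rise beyond 5 SD above unstimulated control wells' mean, seen in both duplicate runs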
Numbers stand for hits.

Screening CN1CC(C(=O)c2ccc(Cl)cc2)C(c2ccc(Cl)cc2Cl)C1 (stereo not given) returned TRPC4 PAM inactive, TRPC6 activator inactive, TRPC4 agonist inactive, TRPC4 block inactive and TRPC6 inh inactive.
For CN1CC(C(=O)c2ccc(Cl)cc2)C(c2ccc(N(C)C)cc2)C1 (stereo not given) the results were TRPC4 PAM inactive, TRPC6 activator inactive, TRPC4 agonist inactive, TRPC4 block inactive, TRPC6 inh -6.5, HEK293 MPD ctr-2 inactive, HEK293 MPD ctr 2-2 inactive, TRPC4 ctr mod inactive, TRPC4/MOR inh 2 50%, TRPC6 block conf 50% and TRPC6 act confirm inactive.
Screening CCCCC(=O)N/N=C/c1c(O)n(-c2cccc3ccccc23)c(=O)[nH]c1=O returned TRPC4 PAM inactive, TRPC6 activator inactive, TRPC4 agonist inactive, TRPC4 block inactive and TRPC6 inh inactive.
For CN1C2CCC1C(COC(=O)c1ccccc1)C(O)C2 (stereo not given) the results were TRPC4 PAM inactive, TRPC6 activator inactive, TRPC4 agonist inactive, TRPC4 block inactive and TRPC6 inh inactive.
`CNC(=O)OCc1n(C)cc[n+]1C` gave TRPC4 PAM inactive, TRPC6 activator inactive, TRPC4 agonist inactive, TRPC4 block inactive and TRPC6 inh inactive.
Screening CN1CCCC(C(O)(c2ccccc2)c2ccccc2)C1 (stereo not given) returned TRPC4 PAM inactive, TRPC6 activator inactive, TRPC4 agonist inactive, TRPC4 block inactive and TRPC6 inh inactive.
`Clc1ccc2c(c1)C(OC1CN3CCC1CC3)c1ccccc1CS2` (stereo not given) gave TRPC4 PAM inactive, TRPC6 activator inactive, TRPC4 agonist inactive, TRPC4 block inactive and TRPC6 inh inactive.
Screening O=C1NC(=O)N(c2ccc(F)cc2)C(=O)/C1=C/c1ccsc1 returned TRPC4 PAM inactive, TRPC6 activator inactive, TRPC4 agonist inactive, TRPC4 block inactive, TRPC6 inh -5.5, HEK293 MPD ctr-2 inactive, HEK293 MPD ctr 2-2 inactive, TRPC4 ctr mod inactive, TRPC4/MOR inh 2 inactive and TRPC6 block conf inactive.
Screening CCCC(CCC)C(=O)OC[N+](C)(C)CCOC(=O)C(O)(c1ccccc1)C1CCCC1 (stereo not given) returned TRPC4 PAM inactive, TRPC6 activator inactive, TRPC4 agonist inactive, TRPC4 block inactive, TRPC6 inh -11, TRPC4 sel inh 2 inactive, TRPC4 spec inactive, HEK293 MPD ctr 2-1 -29%, HEK293 MPD ctr-1 inactive, TRPC6 block conf 92% and TRPC6 act confirm inactive.
For COc1cc2c(cc1OC)-c1c(OC)c(OC)c(OC)c3ccnc(c13)C2=O the results were TRPC4 PAM inactive, TRPC6 activator inactive, TRPC4 agonist inactive, TRPC4 block inactive, TRPC6 inh -7, HEK293 MPD ctr-2 -142%, HEK293 MPD ctr 2-2 inactive, TRPC4 ctr mod -29%, TRPC4/MOR inh 2 74%, TRPC6 block conf 56% and TRPC6 act confirm inactive.
CCCCn1c(C)c(C(=O)OCC)c2c(CN3CCOCC3)c(O)ccc21 was read as TRPC4 PAM inactive, TRPC6 activator inactive, TRPC4 agonist inactive, TRPC4 block inactive, TRPC6 inh -5.3, HEK293 MPD ctr-2 -88%, HEK293 MPD ctr 2-2 inactive, TRPC4 ctr mod -12%, TRPC4/MOR inh 2 66%, TRPC6 block conf 62% and TRPC6 act confirm inactive.
For CC(C)CNc1c2c(nc3ccccc13)CCC2 the results were TRPC4 PAM inactive, TRPC6 activator inactive, TRPC4 agonist inactive, TRPC4 block inactive and TRPC6 inh inactive.
`CN1C2CCC1CC(OC(c1ccccc1)c1ccccc1N)C2` (stereo not given) gave TRPC4 PAM inactive, TRPC6 activator inactive, TRPC4 agonist inactive, TRPC4 block inactive, TRPC6 inh -5.6, HEK293 MPD ctr-2 110%, HEK293 MPD ctr 2-2 92%, TRPC4 ctr mod 21%, TRPC4/MOR inh 2 40% and TRPC6 block conf 88%.
CC1(C)CC(=O)C(C2(O)C(=O)NC(=O)NC2=O)=C(O)C1 was read as TRPC4 PAM inactive, TRPC6 activator inactive, TRPC4 agonist inactive, TRPC4 block inactive and TRPC6 inh inactive.
`O=[N+]([O-])c1ccccc1CNCCc1c[nH]c2ccccc12` gave TRPC4 PAM inactive, TRPC6 activator inactive, TRPC4 agonist inactive, TRPC4 block inactive, TRPC6 inh -5.5, HEK293 MPD ctr-2 inactive, HEK293 MPD ctr 2-2 inactive, TRPC4 ctr mod inactive, TRPC4/MOR inh 2 42%, TRPC6 block conf inactive and TRPC6 act confirm inactive.
CN1CCC(O)(c2ccc(Cl)cc2)C(C(=O)c2ccc(Cl)cc2)C1 (stereo not given) was read as TRPC4 PAM inactive, TRPC6 activator inactive, TRPC4 agonist inactive, TRPC4 block inactive, TRPC6 inh -5.4, HEK293 MPD ctr-2 inactive, HEK293 MPD ctr 2-2 inactive, TRPC4 ctr mod inactive, TRPC4/MOR inh 2 35%, TRPC6 block conf inactive and TRPC6 act confirm inactive.
For COc1ccc(-n2c(O)c(C(C)=NCc3ccc4c(c3)OCO4)c(=O)[nH]c2=O)cc1 the results were TRPC4 PAM inactive, TRPC6 activator inactive, TRPC4 agonist inactive, TRPC4 block inactive and TRPC6 inh inactive.
